Compound activity from PubChem BioAssay.
Keap1 Nrf2 FP: inhibitors of human Keap1-Nrf2 protein-protein interaction. Q14145. Keap1 Kelch-Nrf2 peptide fluorescence polarization, 1536-well. inhibition, % at 9.4 µM. 340,000 tested, 0.15% active. AID 504523; in the data active means inhibition above about 12%;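 further: human Keap1 Kelch domain with fluorescein labeled Nrf2 9mer peptide probe; 0% = neutral control wells and 100% = peptide positive control; higher means more block of Keap1 binding to Nrf2 peptide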
A3A deaminase: inhibitors of human APOBEC3A DNA deaminase | P31941 | recombinant A3A, FAM/TAMRA ssDNA deamination fluorescence | inhibition, % at 20 µM | 330,000 tested, 0.41% active;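 active means at least 40% inhibition at 20 µM here, with at most 30% in a related deaminase screen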;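 further: plate controls were A3A with DMSO for no effect and wells lacking A3A enzyme for full effect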
Target sequence (P31941 whole entry, looked up): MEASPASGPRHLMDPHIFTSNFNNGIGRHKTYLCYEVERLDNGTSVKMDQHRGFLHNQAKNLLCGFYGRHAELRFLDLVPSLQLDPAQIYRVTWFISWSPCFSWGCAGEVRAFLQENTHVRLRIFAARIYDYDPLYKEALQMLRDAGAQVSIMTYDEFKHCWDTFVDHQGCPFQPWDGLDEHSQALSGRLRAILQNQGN
C-LANA FP: KSHV C-LANA DNA binding inhibition. MBP-C-LANA/FAM-LBS DNA binding, fluorescence polarization. inhibition, % at 9 µM. 340,000 tested, 0.078% active. AID 504423;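 active means highest replicate inhibition at or above 60% at 9 µM, even if other replicates fall short; inactive means all replicates below 60% inhibition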;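 further: 0% = neutral control wells and 100% = 4 µM acridine orange control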
A3G deaminase: blocks human APOBEC3G single-stranded DNA deamination; Q9HC16; inhibition, % at 20 µM; recombinant A3G, ssDNA deamination FAM/TAMRA fluorescence; 330,000 tested, 0.28% active; AID 493012;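 active means inhibition of at least 40% at 20 µM, with no more than 30% in the related APOBEC3A deaminase screen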;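 further: plate controls were DMSO wells with A3G for no effect and wells lacking A3G enzyme for full effect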
Target sequence (Q9HC16 whole entry, looked up): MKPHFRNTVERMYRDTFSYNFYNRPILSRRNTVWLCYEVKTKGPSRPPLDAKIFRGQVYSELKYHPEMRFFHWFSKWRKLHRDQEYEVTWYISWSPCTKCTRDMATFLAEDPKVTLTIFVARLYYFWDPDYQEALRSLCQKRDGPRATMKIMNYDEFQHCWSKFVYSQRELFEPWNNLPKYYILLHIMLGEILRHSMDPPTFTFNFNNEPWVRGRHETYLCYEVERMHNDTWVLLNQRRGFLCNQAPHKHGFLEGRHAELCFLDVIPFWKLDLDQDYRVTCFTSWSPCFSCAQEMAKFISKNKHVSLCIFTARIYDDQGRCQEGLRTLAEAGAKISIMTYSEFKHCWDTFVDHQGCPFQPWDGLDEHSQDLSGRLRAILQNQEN
CAL PDZ FP-1: human CAL PDZ-peptide interaction inhibition | purified CAL PDZ, TMR-peptide fluorescence polarization, 1 h | 330,000 tested, 0.02% active | inhibition, % at 20 µM | AID 504414;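 active means highest replicate inhibition of at least 40%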;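 further: plate controls were DMSO neutral control wells for no effect and unlabeled competitor peptide control wells for full effect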
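Material: tagged CAL PDZ domain; buffer or medium: 25 mM sodium phosphate pH 7.4, 150 mM NaCl, TCEP, IgG, Thesit; compound dosing: single point, 20 µM; schedule: 1 h incubation at room temperature before polarization reading; measured by: FP readout, S and P plane fluorescence; read-out basis: percent inhibition from loss of millipolarization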
CAL PDZ FP-2: blocks peptide binding to the human CAL PDZ domain; purified CAL PDZ, TMR-peptide fluorescence polarization, 1 h; 300,000 tested, 0.92% active; inhibition, % at 24.9 µM; Q9HD26;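 active means mean inhibition of at least 30% with at least half of replicates also reaching 30%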;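 further: 0% = DMSO neutral control and 100% = excess unlabeled competitor peptide PRC23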
Numbers without * were called inactive; nt = no result given; + = active, no number. In the library only some 1.7% were active in any assay of this set; here they are far more common.

SMILES	Keap1 Nrf2 FP	A3A deaminase	C-LANA FP	A3G deaminase	CAL PDZ FP-1	CAL PDZ FP-2
CNS(=O)(=O)c1cccc(C(=O)OCC(=O)c2ccc[nH]2)c1	-4.8	15.1	0.1	8.0	-2.0	-3.5
CCNC(=O)/C(C#N)=C/c1c(N2CCN(C)CC2)nc2c(C)cccn2c1=O	-2.1	-2.8	2.6	-6.8	-0.5	42.8*
Cc1cccc(NC(=S)N2CCN(C(=O)C3CCCO3)CC2)c1 (centres undefined)	-5.3	-2.7	0.6	-15.2	-1.5	66.9*
CCn1c2ccccc2c2cc(NC(=O)CSc3nccc(=O)[nH]3)ccc21	-7.3	-6.7	0.3	-4.6	-1.7	-4.2
O=C(NCCCN1CCOCC1)c1ccc2c(c1)N(Cc1ccccc1)CCS2	0.8	3.7	1.3	0.8	-1.0	58.3*
COc1ccc(CNC(=O)C2CCN(C(=O)Cc3ccccc3)CC2)cc1	-4.5	-2.7	3.7	-9.2	-2.9	-2.8
COc1ccc(C2NN=C(c3ccc(C)cc3)S2)cc1 (centres undefined)	-11.3	nt	-0.8	nt	-3.4	40.9*
O=C(CCc1c[nH]c2ccccc12)NCCc1ccc(Cl)cc1	1.3	3.9	-0.1	-2.7	-1.5	36.5*
COC(=O)c1c(=O)n(O)c2ccc(OC)cc2[n+]1[O-]	23.6*	2.6	48.4	-1.3	0.1	-0.5
N/C(=N\S(=O)(=O)c1ccccc1)c1ccc([N+](=O)[O-])cc1	-3.6	-1.1	-1.7	-4.9	0.0	1.9
O=C(NCCN1CCOCC1)c1ccc(CS(=O)(=O)c2c(Cl)cccc2Cl)o1	-6.6	-3.7	-1.2	-6.9	-0.6	32.1*
CN(C)CCP(=O)(c1ccccc1)c1ccccc1	-3.7	0.6	-0.1	-1.5	-3.2	0.1
CC(=O)N1CCc2cc(S(=O)(=O)CCC(=O)Nc3ccccc3F)ccc21	-4.1	1.2	-0.2	-3.8	0.1	nt
O=C(NCCc1ccccc1)C1CCC(CNS(=O)(=O)c2ccc(F)cc2)CC1 (centres undefined)	-6.1	-4.5	0.3	-7.2	0.0	40.6*
CC(C)[C@H](NC(=O)c1ccc(Cl)cc1)C(=O)OCC(=O)N1CCN(c2ccccc2)CC1	-1.1	35.5	-0.6	-5.7	-0.9	nt
Cc1cc(C(=O)COC(=O)c2ccc(N)c([N+](=O)[O-])c2)c(C)n1Cc1ccc2c(c1)OCO2	-3.5	-1.6	1.5	-2.8	0.0	123.4*
CC(C)(C)[C@H]1COC(=O)CCC/C=C/C[C@H](CC(=O)N(CCO)Cc2ccccc2)C(=O)N1	-6.6	-2.7	0.7	-11.2	-0.1	-3.0
COC(=O)c1ccccc1NC(=O)C1CCN(C(=O)c2cc(OC)cc(OC)c2)CC1	-0.6	-5.5	-0.6	-5.5	-0.6	115.3*
Cc1ccoc1C(=O)N1CCCCC1C(=O)O (centres undefined)	-3.7	-0.8	-1.3	-1.4	nt	-8.1
CCn1cc(S(=O)(=O)CC(=O)Nc2ccc(C)cc2)c2ccccc21	2.4	-2.7	1.0	-6.3	-0.1	52.5*
CCN1CCc2c(sc(N)c2C#N)C1	-9.5	7.1	4.1	15.6	0.4	nt
CCN(CC)C(=O)CN1C(=O)c2cccc3cccc1c23	0.6	-0.1	-1.6	-5.0	nt	36.7*
Nc1c2c(nc3ccccc13)CSCC2	-10.0	2.5	0.3	-6.0	-1.0	49.6*
C/C(N)=C(/C#N)C(=O)COC(=O)Cc1coc2ccc3ccccc3c12	-0.1	1.9	0.6	-2.6	-1.5	79.0*
O=C(Cc1cccc(NC(=O)C2CCCN(C(=O)C3CCCC3)C2)c1)Nc1cccc(C(=O)N2CCCCC2)c1 (centres undefined)	2.5	nt	3.4	nt	0.2	-4.0
SMILES	Keap1 Nrf2 FP	A3A deaminase	C-LANA FP	A3G deaminase	CAL PDZ FP-1	CAL PDZ FP-2
O=C(NCCCN1CCOCC1)/C(=C/c1ccc(F)cc1)NC(=O)c1ccccc1	-4.5	-0.6	-0.1	-3.6	-1.5	2.4
COc1ccc(C(=O)NC(=S)Nc2ccc3oc(=O)ccc3c2)cc1	-1.6	-1.4	0.1	-3.9	-1.8	-2.2
N#Cc1ccc(COC(=O)c2cnc(Cl)c(Cl)c2)cc1	-1.2	3.4	-3.5	1.4	-0.7	47.5*
COc1ccc(C(=O)C2CCN(C(=O)c3ccc(OC)cc3)CC2)cc1	-0.6	-0.3	0.2	-22.6	3.5	74.1*
Cc1cc(C(C)(C)C)cc(C)c1C[n+]1ccc2ccccc2c1	2.4	1.4	-1.5	-4.9	0.3	-9.5
CC(=O)c1sc(NC(=O)CCCc2nc3ccccc3c(=O)[nH]2)nc1-c1ccccc1	1.1	-1.5	1.6	-2.5	-1.4	52.1*
O=C(CCN1CCOCC1)Nc1cc(C(=O)Nc2ccc(Cl)cc2)ccc1N1CC2CC(C1)c1cccc(=O)n1C2 (centres undefined)	-3.3	-4.0	0.5	-9.7	-2.8	62.3*
Nc1ccccc1C(=O)N1CCc2ccccc21	-0.5	-3.0	-1.5	3.2	-10.8	0.1
Cc1cc(C(=O)NNC(=O)c2cccc(C(F)(F)F)c2)no1	-1.0	-2.4	-0.7	-5.8	-0.6	45.0*
Cc1ccccc1NC1=NC(=S)N(c2ccccc2)C12CCOC(C)(C)C2 (centres undefined)	-0.2	5.4	-1.0	0.1	16.7	42.0*
CCN(CC(=O)Nc1c(F)cccc1F)C(=O)C1CC(=O)N(CCc2ccccc2)C1 (centres undefined)	5.3	1.7	0.2	-3.9	-1.8	-3.7
Cc1ccc(S(=O)(=O)/N=C(/c2ccccc2)N2CCOCC2)cc1	-5.8	-5.0	5.1	-7.6	-2.6	-1.1
Cc1ccc(C)c(N2CCN(Cc3nnnn3C3CCCCC3)CC2)c1	-5.4	-1.0	0.9	-6.7	-0.1	2.6
Cc1ccc(S(=O)(=O)Nc2cccc3cccnc23)cc1	-2.3	-0.7	-0.1	-1.0	-0.7	41.6*
CC(Sc1nnnn1C)C(=O)Nc1ncc(Cl)cc1Cl (centres undefined)	-3.5	-1.5	0.6	-5.9	-0.8	0.7
O=C(NCc1ccccc1)c1nc(S(=O)(=O)Cc2ccccc2)ncc1Cl	-29.2	-7.5	0.4	-7.7	-0.2	+
CCC(C)NC(=O)C1CCC(=O)N(c2ccc3c(c2)OCO3)C1c1ccc(OC)cc1 (centres undefined)	-5.7	-1.4	0.3	-5.4	0.4	nt
CN(CCCC(=O)N1CCCC(C(N)=O)C1)S(=O)(=O)c1ccc(F)cc1 (centres undefined)	-4.2	2.6	-0.2	1.4	0.1	-1.1
Cc1ccc(C)c(OCCC(=O)Nc2ccc3c(c2)OCO3)c1	-4.3	-2.7	0.4	-8.3	1.6	-1.2
O=C(N[C@@H](Cc1c[nH]c2ccccc12)C(=O)O)c1ccc(Cl)cc1	0.2	-2.1	-0.7	-3.4	-1.1	-4.1
C=CCNC(=O)/C(=C\c1ccco1)NC(=O)c1ccco1	-7.8	-8.3	0.9	-9.6	-2.7	64.8*
O=C(CSc1nc(-c2ccccc2)cc(C(F)(F)F)n1)N1CCOCC1	-4.9	0.3	-0.4	-5.1	-1.5	96.3*
